Data taken from ChEMBL document CHEMBL1806465, “Synthesis and biological evaluation of 4-nitro-substituted 1,3-diaryltriazenes as a novel class of potent antitumor agents” (Eur J Med Chem, 2011).
Calls of active or inactive are those of the source. The calls are words filed in the database; no cut-off is given here.

Experiments:
[1] = Therapeutic index, ratio IC50 for human MIAPaCa2 cells to IC50 for normal human fibroblasts; type: cell-based, MIA PaCa-2; settings: MIAPaCa2 cells versus normal human fibroblasts, read-out: Ratio IC50
Method in brief: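 IC50 values came from an MTT assay. Cells were seeded at 3000 per well and dosed the next day, with each concentration in quadruplicate. After 72 h at 37 °C, MTT (20 µg/well) was added for 4 h; formazan was dissolved in DMSO and read at 545 nm. Each experiment was done three times. Normal skin fibroblasts were used at 32 and 36 population doublings. T.I. = tumor-cell IC50 / fibroblast IC50.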

[2] = system: HEp-2; experiment: Cytotoxicity against human Hep2 cells after 72 hrs by MTT assay; type: functional, cell-based; settings: HEp-2, 72 h
Method in brief: (§1)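 MTT assay: 3000 cells/well seeded, compound added next day, each concentration in quadruplicate, 72 h at 37 °C; medium replaced with 20 µg MTT/well for 4 h, formazan dissolved in DMSO, OD 545 nm. […] Fibroblasts: normal skin fibroblasts from donor, DMEM/10% FBS, used at 32 and 36 population doublings.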

[3] = system: HeLa; experiment: Cell cycle arrest in human HeLa cells assessed as accumulation at S phase at 0.78 uM after 24 hrs by propidium iodide staining -based flow cytometry (reference value: 27.7 %); type: functional
Method in brief: (§2)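 HeLa seeded at 100 000 cells/well, treated next day with 0.78, 7 or 21 µM for 24, 48 or 72 h. Adherent plus floating cells collected, PBS-washed, fixed overnight in 70% ethanol at −20 °C, RNase A 30 µg/ml 1 h RT, propidium iodide 16.7 µg/ml 30 min dark; DNA content by flow cytometry, phase percentages including subG1 reported.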

[4] = system: HeLa; experiment: Cell cycle arrest in human HeLa cells assessed as accumulation at G2/M phase at 21 uM after 72 hrs by propidium iodide staining -based flow cytometry (reference value: 9.7 %); type: functional; method in brief: as §2
[5] = system: HeLa; experiment: Cell cycle arrest in human HeLa cells assessed as accumulation at G0/G1 phase at 7 uM after 48 hrs by propidium iodide staining -based flow cytometry (reference value: 63.8 %); type: functional; method in brief: as §2
[6] = system: HeLa; experiment: Cell cycle arrest in human HeLa cells assessed as accumulation at subG1 phase at 21 uM after 72 hrs by propidium iodide staining -based flow cytometry (reference value: 7.2 %); type: functional; method in brief: as §2
[7] = system: HeLa; experiment: Induction of ER stress in human HeLa cells assessed as expression of CHOP and Grp78
[8] = system: MIA PaCa-2; experiment: Cytotoxicity against human MIAPaCa2 cells after 72 hrs by MTT assay; type: functional, cell-based; settings: MIA PaCa-2, 72 h; method in brief: as §1
[9] = system: HeLa; experiment: Induction of reactive oxygen species generation in human HeLa cells at 7 uM after 6 hrs by FACS analysis; type: functional, cell-based
Method in brief: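 Logarithmically growing HeLa cells were preloaded with 10 µM CM-H2DCFDA for 1 h. They were then exposed to 7, 20 or 40 µM for 8 h, or to 7 µM for 2, 4 or 6 h. Cells were trypsinized, fixed in cold 80% methanol, resuspended in PBS and read for fluorescence by flow cytometry. The positive control was 0.01% H2O2 for 30 min.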

[10] = system: HeLa; experiment: Cell cycle arrest in human HeLa cells assessed as accumulation at G0/G1 phase at 7 uM after 72 hrs by propidium iodide staining -based flow cytometry (reference value: 66.9 %); type: functional; method in brief: as §2
[11] = system: HeLa; experiment: Induction of Grp78 expression in human HeLa cells at 7 uM up to 8 hrs by Western blot analysis; type: functional, cell-based
Method in brief: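 Logarithmically growing HeLa cells were exposed to varying concentrations for 48 h, or to 7 µM for varying times. Cell extracts were run on 10% SDS gels and transferred to nitrocellulose. Membranes were blocked in 5% milk and probed with anti-Grp78 (1:1000, overnight, 4 °C), then an HRP secondary (1:5000, 2 h, RT). Detection was by ECL, with ERK2 reprobing as the loading control.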

[12] = system: HeLa; experiment: Induction of CHOP expression in human HeLa cells at 7 uM after 16 to 48 hrs by Western blot analysis; type: functional, cell-based
Method in brief: (§3)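 Log-phase HeLa exposed to a concentration series for 48 h, or to 7 µM over a time course. Extracts resolved on 10% SDS gels, blotted to nitrocellulose, blocked 5% milk; anti-CHOP 1:1000 in 5% BSA overnight at 4 °C, HRP secondary 1:5000 2 h RT, ECL detection; ERK2 reprobe as loading control.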

[13] = system: HeLa; experiment: Induction of CHOP expression in human HeLa cells at 0.09 to 7 uM after 48 hrs by Western blot analysis; type: functional, cell-based; method in brief: as §3
[14] = system: HeLa; experiment: Cell cycle arrest in human HeLa cells assessed as accumulation at S phase at 21 uM after 24 hrs by propidium iodide staining -based flow cytometry(reference value: 27.7 %); type: functional; method in brief: as §2

CC(=O)N(/N=N/c1ccc([N+](=O)[O-])cc1Cl)c1ccc([N+](=O)[O-])cc1Cl
selectivity ratio [1]: 0.037 | IC50 [2]: 620 nM | Activity [3]: 15.1% | Activity [4]: 8.4% | Activity [5]: 76.2% | Activity [6]: 80.2% | Activity [7]: Active | IC50 [8]: 520 nM | Activity [9]: Active | Activity [10]: 77.1% | Activity [11]: inactive | Activity [12]: Active | Activity [13]: Active | Activity [14]: 20.2%
